In ChEMBL document CHEMBL3112482, “Nonclassical antifolates, part 5. Benzodiazepine analogs as a new class of DHFR inhibitors: synthesis, antitumor testing and molecular modeling study” (Eur J Med Chem, 2014):

Legend:
Dihydrofolate reductase = target: T1, Dihydrofolate reductase (Bos taurus, UniProt P00376); assay: Inhibition of bovine liver DHFR measured for every 1 min of 10 mins
T1 sequence (P00376 whole entry): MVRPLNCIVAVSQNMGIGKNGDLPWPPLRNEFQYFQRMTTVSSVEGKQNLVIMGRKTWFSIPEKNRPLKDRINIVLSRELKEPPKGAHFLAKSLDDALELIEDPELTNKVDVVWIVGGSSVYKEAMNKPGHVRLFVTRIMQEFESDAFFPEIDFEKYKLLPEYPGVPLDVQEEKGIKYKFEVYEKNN

[1] = target: Dihydrofolate reductase (Bos taurus) (UniProt P00376); assay: Ratio of MTX IC50 to compound IC50 for bovine liver DHFR
Summary of the method: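 Bovine liver DHFR in Tris buffer pH 7.5, with dihydrofolate substrate. Final working levels were 0.29 g/l NADPH and 15 U/l DHFR. Absorbance was read at 340 nm at room temperature in kinetic mode every 1 min for 10 min. ΔA/min was taken relative to DMSO control to give % inhibition versus log concentration, from which the IC50 was derived. Methotrexate was the reference.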

[2] = Cytotoxicity against human breast cancer cells at 10 uM after 48 hrs; assay type: functional; details: Cancer cell lines
Summary of the method: (§1)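 Single-dose primary screen in the NCI 60 human tumour cell line panel, run at the NCI facility. The panel covers nine subpanels: leukaemia, non-small cell lung, colon, CNS, melanoma, ovarian, renal, prostate and breast. Read-out was percent growth of treated cells, shown as a mean graph and reported as percent growth inhibition.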

[3] = Cytotoxicity against human prostate cancer cells at 10 uM after 48 hrs; assay type: functional; details: Cancer cell lines
[4] = Cytotoxicity against human CNS cancer cells at 10 uM after 48 hrs; assay type: functional; details: Cancer cell lines
[5] = Cytotoxicity against human leukemia cells at 10 uM after 48 hrs; assay type: functional; details: Leukemia cell
[6] = Cytotoxicity against human renal cancer cells at 10 uM after 48 hrs; assay type: functional; details: Cancer cell lines
[7] = Cytotoxicity against human non-small cell lung cancer cells at 10 uM after 48 hrs; assay type: functional; details: Cancer cell lines; summary of the method: as §1
[8] = Cytotoxicity against human melanoma cells at 10 uM after 48 hrs; assay type: functional; details: Melanoma cell; summary of the method: as §1
[9] = Cytotoxicity against human colon cancer cells at 10 uM after 48 hrs; assay type: functional; details: Cancer cell lines; summary of the method: as §1
[10] = read-out: LC50 (the source's name)

Compound `COc1ccc(/C=C2\CCCC3=C(c4ccc(OC)cc4)Nc4cc(C)c(C)cc4N=C32)cc1` has an IC50 (Dihydrofolate reductase) of 0.1 µM.
With `Brc1ccc(/C=C2\CCCC3=C(c4ccc(Br)cc4)Nc4ccccc4N=C32)cc1` the IC50 (Dihydrofolate reductase) was 65 µM.
`COc1ccc(/C=C2\CCCC3=C(c4ccc(OC)c(OC)c4)Nc4cc(C)c(C)cc4N=C32)cc1OC` gave a Ratio IC50 [1] of 20 and an IC50 (Dihydrofolate reductase) of 0.004 µM.
Work on `O=c1[nH]cc(F)c(=O)[nH]1` [FLUOROURACIL] yielded a GI50 [2] of 76.4 µM, a TGI [2] of over 100 µM and a GI50 [3] of 22.7 µM. For the same compound, the TGI [3] was over 100 µM, the TGI [4] was over 100 µM and the CC50 [4, 10] was over 100 µM. For the same compound, the TGI [5] was over 100 µM, the CC50 [6] was over 100 µM and the GI50 [6] was 45.6 µM. For the same compound, the TGI [6] was over 100 µM, the GI50 [7] was over 100 µM and the TGI [7] was over 100 µM. It also gave a CC50 [7, 10] of over 100 µM, a GI50 [8] of 70.6 µM and a TGI [8] of over 100 µM. The CC50 [8, 10] was over 100 µM, the GI50 [9] was 8.4 µM and the TGI [9] was over 100 µM. It also gave a CC50 [9, 10] of over 100 µM.
`COc1cc(/C=C2\CCCC3=C(c4cc(OC)c(OC)c(OC)c4)Nc4cc(C)c(C)cc4N=C32)cc(OC)c1OC` showed an IC50 (Dihydrofolate reductase) of 1 µM.
Compound `COc1ccc(/C=C2\CCCC3=C(c4ccc(OC)c(OC)c4)Nc4ccccc4N=C32)cc1OC` has an IC50 (Dihydrofolate reductase) of 0.06 µM.
